How the values were obtained:
Format in all cases: functional
Glucocorticoid receptor = biological target: T1, Glucocorticoid receptor (Homo sapiens, UniProt P04150); assay: Antagonist activity against the Glucocorticoid Receptor (GR)
T1 sequence (P04150 whole entry): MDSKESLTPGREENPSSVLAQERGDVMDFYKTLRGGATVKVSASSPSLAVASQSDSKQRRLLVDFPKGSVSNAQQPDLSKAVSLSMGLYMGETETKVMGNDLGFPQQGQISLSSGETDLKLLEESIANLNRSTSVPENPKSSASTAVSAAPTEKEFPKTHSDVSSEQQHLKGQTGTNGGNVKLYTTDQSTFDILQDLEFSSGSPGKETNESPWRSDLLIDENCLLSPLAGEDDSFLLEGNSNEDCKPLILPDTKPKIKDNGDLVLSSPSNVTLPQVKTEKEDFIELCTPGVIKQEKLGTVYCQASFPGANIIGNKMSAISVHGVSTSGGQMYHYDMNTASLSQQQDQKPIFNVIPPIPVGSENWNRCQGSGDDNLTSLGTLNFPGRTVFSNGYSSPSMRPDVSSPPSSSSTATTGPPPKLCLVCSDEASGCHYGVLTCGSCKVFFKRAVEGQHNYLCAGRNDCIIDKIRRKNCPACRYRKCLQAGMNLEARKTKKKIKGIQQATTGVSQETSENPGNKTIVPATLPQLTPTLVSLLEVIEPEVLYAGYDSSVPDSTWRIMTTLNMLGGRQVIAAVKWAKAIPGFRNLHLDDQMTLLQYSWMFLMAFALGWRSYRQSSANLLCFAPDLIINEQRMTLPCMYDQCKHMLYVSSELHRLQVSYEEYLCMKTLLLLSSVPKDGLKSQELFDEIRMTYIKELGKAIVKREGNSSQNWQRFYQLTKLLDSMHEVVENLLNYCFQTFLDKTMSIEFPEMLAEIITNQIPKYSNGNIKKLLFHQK

[1] = biological target: T2, Mineralocorticoid receptor (Homo sapiens, UniProt P08235); assay: Antagonist activity against the Mineralocorticoid Receptor (MR)
T2 sequence (P08235 whole entry): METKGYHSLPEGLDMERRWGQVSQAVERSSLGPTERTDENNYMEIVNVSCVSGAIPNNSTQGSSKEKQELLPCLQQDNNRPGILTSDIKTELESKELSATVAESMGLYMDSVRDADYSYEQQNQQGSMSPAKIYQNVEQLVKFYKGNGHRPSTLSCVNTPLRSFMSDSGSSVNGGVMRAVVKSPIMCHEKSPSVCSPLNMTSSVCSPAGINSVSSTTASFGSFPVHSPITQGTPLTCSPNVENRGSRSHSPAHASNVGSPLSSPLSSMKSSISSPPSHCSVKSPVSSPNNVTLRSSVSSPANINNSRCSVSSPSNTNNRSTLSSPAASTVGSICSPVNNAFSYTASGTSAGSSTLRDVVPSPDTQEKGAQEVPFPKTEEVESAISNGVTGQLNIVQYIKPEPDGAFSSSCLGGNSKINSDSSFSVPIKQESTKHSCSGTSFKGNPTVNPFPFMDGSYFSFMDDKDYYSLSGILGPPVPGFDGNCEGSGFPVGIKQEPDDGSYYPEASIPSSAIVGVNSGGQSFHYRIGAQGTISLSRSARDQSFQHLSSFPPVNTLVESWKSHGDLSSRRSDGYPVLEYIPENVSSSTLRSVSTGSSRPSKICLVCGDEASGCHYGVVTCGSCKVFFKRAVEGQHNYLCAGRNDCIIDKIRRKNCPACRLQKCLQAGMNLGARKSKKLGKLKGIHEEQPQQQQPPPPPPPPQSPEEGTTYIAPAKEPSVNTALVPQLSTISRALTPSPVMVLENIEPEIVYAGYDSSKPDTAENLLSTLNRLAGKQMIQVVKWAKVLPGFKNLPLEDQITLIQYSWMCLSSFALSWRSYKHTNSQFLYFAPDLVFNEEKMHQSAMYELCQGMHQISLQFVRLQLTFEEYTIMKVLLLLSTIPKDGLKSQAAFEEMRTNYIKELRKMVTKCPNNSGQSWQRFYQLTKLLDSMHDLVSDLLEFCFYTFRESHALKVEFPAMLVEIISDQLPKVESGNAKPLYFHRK

[2] = biological target: T3, Progesterone receptor (Rattus norvegicus) (UniProt Q63449); assay: inhibitory activity against progesterone receptor (PR) in ovariectomized mature female rat complement C3 model
T3 sequence (whole entry): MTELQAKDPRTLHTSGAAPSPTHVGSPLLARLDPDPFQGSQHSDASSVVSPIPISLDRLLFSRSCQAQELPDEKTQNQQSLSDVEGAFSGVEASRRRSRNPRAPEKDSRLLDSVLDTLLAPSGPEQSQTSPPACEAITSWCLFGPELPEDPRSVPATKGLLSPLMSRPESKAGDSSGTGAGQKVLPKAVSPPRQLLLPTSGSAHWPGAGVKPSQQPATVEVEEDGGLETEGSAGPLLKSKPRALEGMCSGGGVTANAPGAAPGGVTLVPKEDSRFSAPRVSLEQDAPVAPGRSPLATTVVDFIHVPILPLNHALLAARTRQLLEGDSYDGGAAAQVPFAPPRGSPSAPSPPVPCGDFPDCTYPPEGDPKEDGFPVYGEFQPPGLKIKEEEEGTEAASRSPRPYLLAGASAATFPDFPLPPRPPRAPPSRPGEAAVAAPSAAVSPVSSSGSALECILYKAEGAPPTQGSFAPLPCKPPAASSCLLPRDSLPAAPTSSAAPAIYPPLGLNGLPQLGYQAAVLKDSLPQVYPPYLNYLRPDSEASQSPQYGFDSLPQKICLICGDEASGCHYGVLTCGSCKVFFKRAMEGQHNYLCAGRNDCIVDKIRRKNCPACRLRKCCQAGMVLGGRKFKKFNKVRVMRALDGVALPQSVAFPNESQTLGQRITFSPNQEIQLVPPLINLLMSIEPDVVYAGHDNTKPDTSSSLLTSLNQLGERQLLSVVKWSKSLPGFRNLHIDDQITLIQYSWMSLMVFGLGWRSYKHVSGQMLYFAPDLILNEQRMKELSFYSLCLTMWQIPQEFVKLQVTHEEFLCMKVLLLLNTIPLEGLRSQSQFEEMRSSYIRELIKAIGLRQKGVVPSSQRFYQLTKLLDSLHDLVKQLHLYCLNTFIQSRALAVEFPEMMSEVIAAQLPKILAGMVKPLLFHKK
In short: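 Adult ovariectomized rats given oral doses; read-out is reversal of progestin down-regulation of estrogen-induced complement C3 synthesis in uterine epithelium. ED50 averaged from at least duplicate determinations.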

Estrogen receptor = Estrogen receptor (Homo sapiens, UniProt Q92731+P03372); assay: Antagonist activity against the Estrogen Receptor (ER)

SMILES	IC50 (Glucocorticoid receptor) [nM]	IC50 [1] [nM]	ED50 [2] [mg/kg]	IC50 (Estrogen receptor) [nM]
CC1(C)OC(=O)Nc2ccc(-c3coc(C#N)c3)cc21	> 10000	> 10000		
CC1(C)OC(=O)Nc2ccc(-c3csc(C#N)c3)cc21	1860	1390		
CC1(C)OC(=O)Nc2ccc(-c3ccc(F)c(Cl)c3)cc21	2580	2490	2.5	> 10000
CC1(C)OC(=O)Nc2ccc(-c3cc(F)cc(C#N)c3)cc21	1760	2370	1	> 10000

From ChEMBL document CHEMBL1135816, “6-Aryl-1,4-dihydro-benzo[d][1,3]oxazin- 2-ones: a novel class of potent, selective, and orally active nonsteroidal progesterone receptor antagonists” (J Med Chem, 2002)
